The data set can be described thus: Toxicity liver stage against HepG2, at 10uM. The format is cell-based. More on the design: test concentration 10 uM, cell line HepG2-A16-CD81EGFP. The settings on record: human, HepG2-A16-CD81EGFP cells; read-out: INHIBITION
The gist of the method: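 Uninfected HepG2-A16-CD81EGFP cells, 3 × 10^3 per well, 1536-well, plated on prespotted compound at 10 μM final, parasite-free screening media added to match infected plates; puromycin 10 μM positive, DMSO 0.5% negative; run in parallel with 48 h PbLuc assay at 37 °C, 5% CO2; viability by CellTiter-Glo luminescence, normalized to controls.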

As to `c1cnn(C[C@@H]2C[C@@H]3CN(CC4CC4)CC[C@@H]3N2c2nccs2)c1`, the cytotoxicity at 10 µM worked out at 9.1%. As for `Cc1ccc(O)c(C(=O)N2CCC(CN3CCCCCC3)CC2)c1`, the figure is 5.52%; as for `COCC(=O)N1CCC2(CC1)CN(c1ccccn1)CCO2`, -71.2%. As for `O=C(O)c1cccc2c(Br)cccc12`, the figure is 3.38%; as for `CCOc1ncccc1CNC(=O)NC(C)Cn1cccn1` (configuration not stated), -15.7%.

`O=C1[C@@H]2CCN(CC3CC3)C[C@@H]2OCCN1c1cccnc1`: the cytotoxicity at 10 µM is 8.1%. For the molecule `Cc1n[nH]c(C)c1CCN(C)C(=O)c1ccc(CCC(C)(C)O)cc1`, the cytotoxicity at 10 µM was found to be 6.15%. Take `OC(CNc1cncc(OCc2ccccc2)n1)c1ccco1` (configuration not stated): the cytotoxicity at 10 µM was -1.53%.

As for `Cc1csc(N2CCCN(C(=O)c3ccsc3)CC2)n1`, the cytotoxicity at 10 µM is 5.28%.

As to `CN1CCC(c2nnc3n2CCN(S(=O)(=O)c2ccccc2)C3)CC1`, the cytotoxicity at 10 µM is -2.02%.

As to `CC(NC(=O)CCc1cccs1)c1nnc2n1CCCCC2` (configuration not stated), the cytotoxicity at 10 µM is -7.59%. On to `Oc1cc(-c2nccs2)nc(C2CCN(Cc3cccs3)CC2)n1`, for which the cytotoxicity at 10 µM was 16.7%. Then `CO[C@@H]1CCC[C@@H](NC(=O)c2cccc(F)c2)[C@H]1O`, with 1.65%; and `CC(C)Cc1nc(NC(=O)c2cccnc2)n[nH]1`, with -1.18%. With `O=C1O[C@@H]2CN(c3ncccn3)C[C@@H]2N1CCCc1ccc(F)cc1`, the cytotoxicity at 10 µM was -0.74%. Regarding `O=C(O)c1cc(S(=O)(=O)Nc2ccccc2)cc2c1OCCO2`, the cytotoxicity at 10 µM is -9.26%.

On to `CCNC(=O)NC(C)(C)C(=O)NCCc1csc2ccccc12`, for which the cytotoxicity at 10 µM was -15.5%. Then `CN(C)C(=O)CCNC(=O)Nc1cccc(Cl)c1-n1cccn1`, with 0.399%; and `Cc1csc(Nc2cc(C3CCCCN3C)nc(C)n2)n1` (configuration not stated), with 4.73%; and `Cc1cc(C)c(CNC(=O)N2CCC(N3CCCC3)CC2)c(=O)[nH]1`, with -3.52%. As for `c1cnn(Cc2ccc(CN3CCC4(CCCNC4)C3)cc2)c1` (configuration not stated), the figure is -3.71%. For the molecule `Cc1cc(C)n(C2CCCN(C(=O)Cc3csc(C)n3)C2)n1` (configuration not stated), the cytotoxicity at 10 µM was -10.4%. Regarding `Cn1ccnc1COc1ccc(CN2CCN(CCO)CC2)cc1`, the cytotoxicity at 10 µM was -10.2%. `NC(=O)CCN(CC(=O)NCc1cccs1)c1ccc(F)cc1`: the cytotoxicity at 10 µM amounted to 8.75%. As to `COCCN(CCOC)C(=O)c1cn(C(C)(C)C)c2ncccc12`, the cytotoxicity at 10 µM was -1.14%. As for `Cc1nc(C2(NCC(=O)NCc3cccs3)CCCCC2)no1`, the figure is 1.17%; as for `COCCN1CCC2(CC1)CN(C(=O)c1cccs1)CCO2`, -14.1%; as for `CC(C)C(=O)NCCc1nc(-c2ccncc2)n[nH]1`, 7.78%.

With `CC(=O)N(Cc1ncc(C(C)C)o1)C1CCN(Cc2ccno2)C1` (configuration not stated), the cytotoxicity at 10 µM was -11.1%. As for `O=C(N1CCCC1)N1C[C@@H](OCc2cccnc2)[C@H]2OCCC[C@H]21`, the figure is 4.85%; as for `Cc1ccc(C(=O)N2CC(C(N)=O)O[C@H](C)C2)c(C)c1` (some centres not stated), -0.29%. Turning to `CCS(=O)(=O)c1ncc(CN(C)Cc2ccc(C)o2)n1CCOC`, the cytotoxicity at 10 µM is -4.66%.

For the molecule `CN(C(=O)c1ccco1)c1nc2c(s1)CCCC2`, the cytotoxicity at 10 µM was determined as 13.7%.

As for `N#Cc1cc2cc(Cl)cnc2nc1O`, the cytotoxicity at 10 µM was determined as 4.29%.

On to `CCOc1ccccc1N(C)C(=O)c1cscn1`, for which the cytotoxicity at 10 µM was -0.704%.

As for `Cc1ccc2c(c1)C1(CCNCC1)CN2C(=O)C(C)C`, the cytotoxicity at 10 µM was -77%. Turning to `Cc1cc(NC(=O)C(C)N2CCN(c3nc(C)ns3)CC2)on1` (configuration not stated), the cytotoxicity at 10 µM was -9.48%.

`CSc1ccccc1CCC1CCS(=O)(=O)C1` (configuration not stated): the cytotoxicity at 10 µM was found to be 3.75%. Then `O=C(NCc1cccs1)NCC(O)(c1cccs1)C1CC1` (configuration not stated), with 1.66%; and `Cc1cc(CN2CCN(C(=O)C3(C#N)CCCC3)CC2)on1`, with -14.9%; and `CC(=O)N(C)CC(=O)NCC1CCN(c2cc(Cl)ccc2C)C1` (configuration not stated), with -8.77%. Then `CCCN1CCC(c2nc3ccc(NCc4ccccc4)cn3n2)CC1`, with -125%; and `Cc1cc(C)n(CC2CN(Cc3ccc4c(c3)OCCO4)CCO2)n1` (configuration not stated), with -22.3%. Consider `Cc1csc(CN(C)C2CCN(c3sccc3C#N)C2=O)n1` (configuration not stated), for which the cytotoxicity at 10 µM came out at 5.44%. Then `CN(C)c1nccc(N2CCO[C@H]3CN(CC4CCOCC4)C[C@H]32)n1`, with -7.21%.

`Cc1ccc(CN2CCOC3(CCN(CC4CCOC4)CC3)C2)cc1` (configuration not stated): the cytotoxicity at 10 µM is -117%.

With `c1cc2nc(C3CCNCC3)nn2cc1NC1CCC1`, the cytotoxicity at 10 µM was -98.8%. Then `CCS(=O)(=O)Nc1cnn(Cc2cccc(C)c2)c1`, with 0.724%; and `Cc1c(C(=O)O)cnn1-c1ccc(-c2nc(C3CC3)no2)cn1`, with 0.88%; and `Cc1nccc(C(=O)NC(CN2CCCC2=O)c2ccccc2)n1` (configuration not stated), with 8.01%. Regarding `Cc1nn(C)c(C)c1S(=O)(=O)NCC(C)(O)c1ccc2c(c1)OCO2` (configuration not stated), the cytotoxicity at 10 µM amounted to 1.77%. For the molecule `Cc1cccc(S(=O)(=O)N2Cc3nccn3CC(CN(C)C)C2)c1` (configuration not stated), the cytotoxicity at 10 µM is -105%. Take `O=C(CN1CCCc2sccc2C1=O)NC1CCc2nccn2C1` (configuration not stated): the cytotoxicity at 10 µM was determined as 16.1%. Then `Cc1ccc(OCC2CCCN(C(=O)c3csc(CN(C)C)n3)C2)cc1` (configuration not stated), with -3.16%.

In the case of `Cc1ccc(CN(C)C(=O)CN2CCCC2c2cnn(C)c2)cc1` (configuration not stated), the cytotoxicity at 10 µM was -1.6%. As for `CN(Cc1ccco1)C(=O)Nc1cccnc1N1CCCC1`, the figure is -5.3%; as for `O=C(C1CCOCC1)N1C[C@@H]2CC[C@H]1CN(Cc1ccncc1)C2`, -11%. Then `CCc1nccn1C1CCCN(C(=O)CCc2nccs2)C1` (configuration not stated), with -14.3%; and `Cc1nc(CN(Cc2ccncc2)C2CCN(C)CC2)cs1`, with -2.56%; and `CCCN(C(=O)c1ccc(-n2ccnn2)cc1)c1cccnc1`, with 13.8%.

With `CCS(=O)(=O)N1CCC(NC(=O)c2cc(C(C)C)ccc2O)CC1`, the cytotoxicity at 10 µM was -5.16%.

For the molecule `COc1cccc(COCC(=O)NC(C(N)=O)c2ccccc2)c1` (configuration not stated), the cytotoxicity at 10 µM is -3.73%.

Turning to `Cc1oc(-c2ccsc2)nc1CC(=O)NCCS(C)(=O)=O`, the cytotoxicity at 10 µM was -8.6%. `Cc1ccccc1CN(CCN(C)C)Cc1ccc(C(=O)O)cc1`: the cytotoxicity at 10 µM was -1.6%. Then `Cn1ccc(C(=O)NCc2ccccc2CN2CCCCC2)cc1=O`, with -2.51%; and `O=C(c1ccc(F)cc1)N1CCN2C[C@H](OCc3cccnc3)C[C@H]2C1`, with -85.1%. As for `O=C(c1cc(C2CC2)on1)N1CCC(Oc2ncccc2Br)CC1`, the figure is 3.96%. As for `NC(=O)c1csc(N2CCN(Cc3cccc4nsnc34)CC2)n1`, the figure is 0.5%; as for `CCN1CC(C(=O)NC(C)(C)C)CC1=O` (configuration not stated), -2.91%. Turning to `COc1ccc(F)cc1CSCC(=O)N(C)C1CC1`, the cytotoxicity at 10 µM was 0.611%.

As for `CSCCNC(=O)c1coc(COc2ccc3sc(C)nc3c2)n1`, the cytotoxicity at 10 µM was -1.51%. As for `O=C(NC1CC1)c1cccc(S(=O)(=O)NCCc2nc(C3CC3)no2)c1`, the figure is -0.714%.

The values above are taken from ChEMBL document CHEMBL4513216, “Probing the Open Global Health Chemical Diversity Library for Multistage-Active Starting Points for Next-Generation Antimalarials” (ACS Infect Dis, 2020).
